From ChEMBL document CHEMBL4028805, “Phenylthiazole Antibacterial Agents Targeting Cell Wall Synthesis Exhibit Potent Activity in Vitro and in Vivo against Vancomycin-Resistant Enterococci” (J Med Chem, 2017) come the findings set out here.

Values after ≈ are worked out from the molar mass of the structure shown. Active and inactive are the calls of the source.

Holding throughout (type): functional
One experiment relates to Pseudomonas aeruginosa. Description: Antibacterial activity against Pseudomonas aeruginosa ATCC 15442 after 18 to 22 hrs in absence of colistin by broth microdilution method. Background: Dilution methods test growth across graded concentrations, often in twofold steps.
Experiment [1] concerns Escherichia coli. Description: Antibacterial activity against Escherichia coli 1411 after 18 to 22 hrs in absence of colistin by broth microdilution method. The method, boiled down: (§1)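 Broth microdilution per CLSI guidelines. Gram-negatives grown in TSB. Each strain tested alone and again with colistin at ¼ × MIC to permeabilize the outer membrane. Plates incubated at 37 °C for 18–22 h. MIC read as the lowest concentration showing no visible growth.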

In the next experiment the test system is Enterobacter cloacae. Nature of the experiment: Antibacterial activity against Enterobacter cloacae BAA-1154 after 18 to 22 hrs in presence of 1/4 times MIC colistin by broth microdilution method. The gist of the method:
as §1

Another experiment deals with Staphylococcus aureus. Description: Antibacterial against Methicillin-Resistant Staphylococcus aureus after 18 to 20 hrs by broth microdilution method.
Experiment [2] has as its system Enterococcus faecalis. Nature of the experiment: Antibacterial activity against vancomycin-resistant Enterococcus faecalis ATCC 51299 assessed as ratio of MIC after and before 6 serial passages measured after 18 hrs by broth microdillution method. The gist of the method: (§2)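 Multi-step selection over 14 passages in two weeks. McFarland 0.5 inoculum diluted 1:300 in TSB (E. faecalis) or BHI (E. faecium) to 1 × 10^5 CFU/mL. Each passage reinoculated at ~5 × 10^5 CFU/mL from the sub-inhibitory well of the previous plate. Compounds serially diluted in triplicate, incubated ≥18 h at 37 °C, MIC read visually. Resistance defined as >4-fold MIC rise.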

The subject of another experiment is Enterococcus faecium. Description: Antibacterial activity against vancomycin-resistant Enterococcus faecium ATCC HM-968 after 14 serial passages measured after 18 hrs by broth microdillution method. The method, boiled down: as §2
The test system of experiment [3] is Escherichia coli. Nature of the experiment: Antibacterial activity against tolC deficient Escherichia coli assessed as formation of spheroplasts at 25 ug/ml after 2 hrs in presence of sucrose by FM4-64/DAPI/SYTOX green staining-based deconvolution microscopic analysis.
Experiment [4] has as its system Escherichia coli. Nature of the experiment: Antibacterial activity against tolC deficient Escherichia coli assessed as formation of misshapen cells at 25 ug/ml after 2 hrs in presence of sucrose by FM4-64/DAPI/SYTOX Green staining-based deconvolution microscopic analysis.
For experiment [5], the system named is Bacillus subtilis. Description: Antibacterial activity against Bacillus subtilis assessed as cell lysis at 5 times MIC after 30 mins by sytox green staining-based deconvolution microscopic analysis. The method, boiled down: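 B. subtilis grown in LB at 37 °C to OD600 ~0.2 and treated, with or without MSM for osmotic stabilization, for 30 min or 2 h. Stained with FM 4-64 (1 μg/mL), DAPI (1 μg/mL) and SYTOX Green (1 μg/mL) to score permeability. Examined by deconvolution and phase-contrast microscopy.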

Experiment [6] relates to Bacillus subtilis. Nature of the experiment: Antibacterial activity against Bacillus subtilis assessed as pool of membranes at 5 times MIC after 2 hrs in presence of methylsulfonyl methane by phase contrast microscopic analysis. The method, boiled down:
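B. subtilis grown in LB at 37 °C to OD600 ~0.2, then treated at 5 × MIC with MSM for osmotic stabilisation. At 2 h, stained with FM 4-64 (1 μg/mL), DAPI (1 μg/mL) and SYTOX Green (1 μg/mL). Imaged by deconvolution fluorescence and phase contrast microscopy.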

In experiment [7] the test system is Enterococcus faecalis. Nature of the experiment: Potentiation of vancomycin-induced antibacterial activity against Enterococcus faecalis HM-201 assessed as fold reduction in vancomycin MIC preincubated for 30 mins followed by vancomycin addition measured after 18 to 21 hrs. The gist of the method:
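VRE suspensions at 5×10^5 CFU/mL preincubated with compound at ½ × MIC for 30 min at room temperature. […] Fold reduction calculated as vancomycin MIC alone over MIC in combination.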

Experiment [8] relates to Enterococcus faecalis. Nature of the experiment: Synergistic antimicrobial activity against Enterococcus faecalis ATCC 51299 after 20 hrs in presence of ampicillin by checkerboard assay. The method, boiled down: (§3)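 Checkerboard in TSB with a starting inoculum of 1×10^5 CFU/mL. Compound and antibiotic diluted from 2× or 4× MIC along perpendicular axes. Incubated 20 h at 37 °C. ΣFIC calculated: ≤0.5 synergy, >0.5 to <2 additive, 2–4 indifference, >4 antagonism.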

Experiment [9] has as its system Enterococcus faecalis. Nature of the experiment: Synergistic antimicrobial activity against Enterococcus faecalis ATCC 51299 after 20 hrs in presence of doxycycline by checkerboard assay. The method, boiled down: as §3
Experiment [10] relates to Enterococcus faecalis. Description: Synergistic antimicrobial activity against Enterococcus faecalis ATCC 49532 after 20 hrs in presence of ciprofloxacin by checkerboard assay. The gist of the method: as §3
For experiment [11], the system named is Escherichia coli. Nature of the experiment: Antibacterial activity against tolC deficient Escherichia coli assessed as formation of spheroplasts at 25 ug/ml after 2 hrs by FM4-64/DAPI/SYTOX green staining-based deconvolution microscopic analysis.

On to `CCCCc1ccc(-c2nc(C)c(/C(C)=N/NC(=N)N)s2)cc1`, for which the MIC against Pseudomonas aeruginosa was 64 µg/mL (≈ 194 µM); in the experiment on Escherichia coli [1], 64 µg/mL (≈ 194 µM); with Enterobacter cloacae, 1 µg/mL; with Staphylococcus aureus, 1.3 to 5.6 µg/mL (≈ 3.95 to 17 µM). For the same compound, the Ratio in the experiment with Enterococcus faecalis [2] is listed as 1. The outcome in the experiment on Enterococcus faecium, with Escherichia coli [3], in the experiment with Escherichia coli [4], with Bacillus subtilis [6] and in the experiment with Escherichia coli [11] was Active. Also, the Activity with Bacillus subtilis [5] is given as 95%. In addition, the outcome in the experiment with Enterococcus faecalis [7] was inactive. In addition, the “fractional inhibitory concentration index (FICI)” value is on record as 3 in the experiment with Enterococcus faecalis [8], 2 with Enterococcus faecalis [9] and 0.63 - 1 in the experiment on Enterococcus faecalis [10].

As a reminder, the MIC is the lowest concentration found to suppress growth.
